Reference: article PMC3914721 (Biochemistry, 2013)
Several values for one entry are separate records, joined by “and”; a condition that tells them apart may be missing. Equal entries are not always repeated. Where two headings read alike, the source gives them in different places.

Columns and labels:
Ms sGC-NT21 [1] = biological target: T1, Ms sGC-NT21 (Manduca sexta, UniProt O77106); experiment: CO titration monitoring the CO-bound Soret band; type: binding; details: for Kd^CO/Kd^CO′ cooperativity factor: ratio of CO dissociation constants without and with compound
Outline: (§1)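 CO titrations were run at room temperature in 50 mM potassium phosphate pH 7.4, 100 mM KCl, 5% glycerol, at several YC-1 concentrations (0–50 μM). NT21 used a 10 cm cuvette with 0.1 μM protein; NT13 used a 1 cm cuvette with 1 μM protein. A four-state cooperative model was globally fit to normalized absorbance changes at 423 and 433 nm, giving Ka^CO, Ka^YC-1 and Kint. Kd^CO′ is the inverse of Ka^CO·Kint.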

Bt sGC β1(1–359) = biological target: T2, Bt sGC β1(1–359) (Bos taurus, UniProt P16068); experiment: CO titration monitoring the CO-bound Soret band; type: binding, Bos taurus (bovine); details: read-out: Kd^CO; no stimulator; 1 μM protein
T2 sequence (P16068 1-359): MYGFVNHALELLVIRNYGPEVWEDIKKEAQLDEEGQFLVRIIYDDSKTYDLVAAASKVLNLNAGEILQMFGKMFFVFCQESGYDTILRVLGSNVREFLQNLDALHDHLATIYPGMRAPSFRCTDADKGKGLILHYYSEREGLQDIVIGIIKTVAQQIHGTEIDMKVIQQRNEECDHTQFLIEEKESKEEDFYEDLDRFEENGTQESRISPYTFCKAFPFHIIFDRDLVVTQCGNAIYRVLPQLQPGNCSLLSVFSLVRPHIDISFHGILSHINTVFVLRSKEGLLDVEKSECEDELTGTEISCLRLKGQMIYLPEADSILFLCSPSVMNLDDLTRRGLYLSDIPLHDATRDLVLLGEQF
Outline: (§2)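 CO from a saturated solution was added by gas-tight syringe to protein in septum-capped 1 or 10 cm cuvettes. The appearance of the CO-bound Soret absorption band was followed, and data were fit to a single-site saturation ligand-binding model.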

Bt sGC β1(1–197) = biological target: T3, Bt sGC β1(1–197) (Bos taurus, UniProt P16068); experiment: CO titration monitoring the CO-bound Soret band; type: binding, Bos taurus (bovine)
T3 sequence (P16068 1-197): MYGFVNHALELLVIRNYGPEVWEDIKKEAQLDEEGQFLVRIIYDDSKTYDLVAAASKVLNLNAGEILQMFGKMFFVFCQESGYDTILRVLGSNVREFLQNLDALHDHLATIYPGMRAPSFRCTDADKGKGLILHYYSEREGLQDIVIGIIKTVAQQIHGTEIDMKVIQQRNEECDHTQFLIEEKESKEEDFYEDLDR
Outline: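 Bovine β1 H-NOX construct was expressed in E. coli BL21(DE3)pRIPL with δ-aminolevulinic acid and ferric citrate. It was purified by Q-FF, S75 and second Q-FF chromatography and prepared in Ar-purged buffer with excess dithionite. CO from a saturated solution was titrated by gas-tight syringe into the septum-capped cuvette while the CO-bound Soret band was followed. Data were fit to a single-site saturation model.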

Bt sGC (full length) [2] = details: read-out: Kd^CO, no stimulator, cited from earlier work
[3] = biological target: heterodimeric sGC proteins; experiment: CO binding to heterodimeric sGC proteins, summary over constructs; design: species or system Manduca sexta; details: read-out: Kd^CO, range over heterodimeric proteins; absence of YC-1
Outline: as §2

Hs sGC (full length) = details: read-out: Kd^CO; no stimulator; ref 77; cited from earlier work
Ms sGC β1(1–380) = biological target: T4, Ms sGC β1(1–380) (Manduca sexta, UniProt O77106); experiment: CO titration monitoring the CO-bound Soret band; type: binding; details: for Kd: read-out: Kd^CO
T4 sequence (O77106 1-380): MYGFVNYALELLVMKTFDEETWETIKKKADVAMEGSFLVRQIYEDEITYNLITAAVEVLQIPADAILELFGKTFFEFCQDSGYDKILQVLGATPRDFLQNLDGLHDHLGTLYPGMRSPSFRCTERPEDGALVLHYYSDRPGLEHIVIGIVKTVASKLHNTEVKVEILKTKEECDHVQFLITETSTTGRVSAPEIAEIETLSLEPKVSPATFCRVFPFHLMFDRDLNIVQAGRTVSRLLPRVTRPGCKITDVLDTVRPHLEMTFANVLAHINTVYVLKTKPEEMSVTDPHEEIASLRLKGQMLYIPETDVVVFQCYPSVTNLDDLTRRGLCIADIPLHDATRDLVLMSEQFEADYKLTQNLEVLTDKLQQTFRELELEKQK
Outline: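 Ms β1(1–380) was expressed in E. coli Rosetta pLysS with 25 μM δ-aminolevulinic acid. It was purified by anion exchange, Ni-NTA (EDTA elution) and S200 gel filtration, where it ran as a monomer, then prepared in Ar-purged buffer with excess dithionite. CO from a saturated solution was titrated into a septum-capped 10 cm cuvette, the CO-bound Soret band was followed, and data were fit to a single-site saturation model.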

Ms sGC-NT19 = details: read-out: Kd^CO; no stimulator; ref 43; cited from earlier work
Ms sGC-NT2 = details: read-out: Kd^CO, no stimulator, cited from earlier work
Ms sGC-NT13 [4] = biological target: T5, Ms sGC-NT13 (Manduca sexta, UniProt O77106); experiment: CO titration monitoring the CO-bound Soret band; type: binding; details: for Kd^CO/Kd^CO′ cooperativity factor: ratio of CO dissociation constants without and with compound
Outline: as §1

[5] = test system: pre-constricted aortic rings; details: read-out: EC50 to stimulate sGC in pre-constricted aortic rings; cited from earlier work
Ms sGC-NT13 [6] = biological target: T5, Ms sGC-NT13; type: binding
Ms sGC-NT21 [7] = biological target: T1, Ms sGC-NT21; type: binding; details: for Kint (CO) cooperativity factor: from global fitting
Ms sGC-NT13-CO = Ms sGC-NT13-CO (Manduca sexta, UniProt O77106); experiment: Soret band shift titration of CO-saturated protein; type: binding
Ms sGC-NT21-CO = Ms sGC-NT21-CO (Manduca sexta, UniProt O77106); experiment: Soret band shift titration of CO-saturated protein; type: binding
Ms sGC-NT = Ms sGC-NT (Manduca sexta, UniProt O77106); experiment: Stimulator binding to Ms sGC-NT constructs, summary over constructs and methods; details: for Effect of α1 H-NOX removal on stimulator binding (Ms sGC-NT21 vs Ms sGC-NT13): unliganded proteins
β1 PAS domain = experiment: Fluorescence anisotropy of YC-1; type: binding, Manduca sexta; details: 2 μM YC-1, 20 °C; likely non-specific
Ms sGC α1 PAS = biological target: T6, Ms sGC α1 PAS (Manduca sexta, UniProt O77105); experiment: Fluorescence anisotropy of YC-1; type: binding
T6 sequence (O77105 279-404): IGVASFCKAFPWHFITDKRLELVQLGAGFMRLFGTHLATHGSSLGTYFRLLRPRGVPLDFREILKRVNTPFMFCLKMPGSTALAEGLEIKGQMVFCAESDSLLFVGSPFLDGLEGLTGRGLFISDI

sGC = details: cited from earlier work
Ms sGC β1 (1–380) = experiment: Soret band shift on YC-1 addition; type: binding, Manduca sexta; details: CO-saturated protein
Bt sGC (full length) [8] = details: read-out: Kd^YC-1′, +CO; measured in the presence of GTP; cited from earlier work
lysozyme = experiment: Fluorescence anisotropy of YC-1; type: binding; details: 2 μM YC-1, 20 °C

Question: Which results are given for `[C-]#[O+]` [CO]?
Answer: Kd (Ms sGC-NT21 [1]; read-out: Kd^CO, no stimulator, 10 cm cuvette, 0.1 μM protein): 2200 ± 200 nM; Fold tighter CO binding than Ms sGC proteins containing the α1 H-NOX domain (Ms sGC-NT21 [1]; removal of the α1 H-NOX domain): 20–40 fold and 24 fold; Kd (Bt sGC β1(1–359)): 15 ± 4 µM; Fold less tight CO binding than Ms sGC β1(1–380) (Bt sGC β1(1–197)): ~ 8 fold; Kd (Bt sGC β1(1–197); read-out: Kd^CO, no stimulator, 1 cm cuvette, 0.5 μM protein): 1600 ± 200 nM; Kd (Bt sGC (full length) [2]; ref 51): 127 µM; Kd (Bt sGC (full length) [2]; ref 76): 97 µM; Kd [3]: 50 to 100 µM and 50 to 90 µM; Kd (Hs sGC (full length)): 260 µM; Kd (Ms sGC β1(1–380); absence of the alpha chain): ~200 nM; Kd (Ms sGC β1(1–380); no stimulator, 10 cm cuvette, 0.1 μM protein): ~200 nM and 200 nM; Fold enhancement of CO binding on complete removal of the α1 chain (Ms sGC β1(1–380); vs heterodimeric Ms sGC): 265 fold; Kd (Ms sGC-NT19): 50 ± 3 µM; Kd (Ms sGC-NT2; ref 33): 77 ± 7 µM; Kd (Ms sGC-NT2; ref 43): 90 ± 9 µM; Kd (Ms sGC-NT13 [4]; read-out: Kd^CO, no stimulator, 1 μM protein): 53 ± 4 µM

Question: Which results are given for `Nc1nc(-c2nn(Cc3ccccc3F)c3ncccc23)ncc1C1CC1` [BAY 41–2272]?
Answer: Solubility in aqueous buffer (Aqueous solubility): poor solubility; EC50 [5]: 300 nM; Kd^CO/Kd^CO′ cooperativity factor (Ms sGC-NT21 [1]): 31 ± 5; Kd (Ms sGC-NT13 [6]; Kd^BAY, −NO/CO, estimated assuming linked equilibria: (Kd^CO/Kd^CO′) Kd^BAY′): 17 ± 3 µM; Kd (Ms sGC-NT21 [7]): 30 ± 10 nM; Kint (CO) cooperativity factor (Ms sGC-NT21 [7]): 58 ± 7; Kd (Ms sGC-NT13-CO): 80 ± 10 nM; Kd (Ms sGC-NT21-CO): 90 ± 20 nM; Kd^CO/Kd^CO′ cooperativity factor (Ms sGC-NT13 [4]): 212 ± 23; Effect of α1 H-NOX removal on stimulator binding (Ms sGC-NT21 vs Ms sGC-NT13) (Ms sGC-NT): ~ 9 fold

Question: With `OCc1ccc(-c2nn(Cc3ccccc3)c3ccccc23)o1` [YC-1] as the compound, how does the “Binding of YC-1 by fluorescence anisotropy” value (β1 PAS domain) read?
Answer: weak signal

Question: What about the Kd (Ms sGC α1 PAS) of the same compound?
Answer: > 100 µM

Question: And the “Solubility in aqueous buffer” value (Aqueous solubility)?
Answer: poor solubility

Question: And the “Tightening of the CO dissociation constant upon YC-1 binding” value (Ms sGC-NT21 [1]; 50 μM YC-1)?
Answer: 10 fold

Question: What about the “Kd^CO/Kd^CO′ cooperativity factor” value (Ms sGC-NT21 [1]) of the same compound?
Answer: 11 ± 1

Question: What about the “Kint (CO) cooperativity factor” value (Ms sGC-NT13 [6]; from global fitting) of the same compound?
Answer: 19 and 19 ± 2

Question: What about the “Kint (CO) cooperativity factor” value (Ms sGC-NT21 [7]) of the same compound?
Answer: 14 and 13.8 ± 0.3

Question: And the “Stimulation of sGC” value (sGC; in the absence of NO)?
Answer: two- to four-fold

Question: And the “Activation of sGC” value (sGC; synergistically with CO or NO)?
Answer: several hundred fold

Question: What about the Kd (Ms sGC-NT13-CO) of the same compound?
Answer: 800 ± 100 nM

Question: What about the Kd (Ms sGC-NT21-CO) of the same compound?
Answer: 600 ± 100 nM

Question: And the “Kint, cooperativity in CO binding” value (Ms sGC β1(1–380); any of the constructs missing the α1 chain)?
Answer: ~ 1

Question: What about the “Shift in Soret band maxima upon YC-1 binding” value (Ms sGC β1 (1–380)) of the same compound?
Answer: not observed

Question: And the Kd (Bt sGC (full length) [8])?
Answer: ~8 µM

Question: What about the “Kd^CO/Kd^CO′ cooperativity factor” value (Ms sGC-NT13 [4]) of the same compound?
Answer: 19 ± 3

Question: What about the Kd (Ms sGC-NT; Kd, CO complexes (presence of CO), over constructs, Ms sGC-NT13 and Ms sGC-NT21) of the same compound?
Answer: 600 to 1100 nM and ~1000 nM

Question: And the “Effect of α1 H-NOX removal on stimulator binding (Ms sGC-NT21 vs Ms sGC-NT13)” value (Ms sGC-NT)?
Answer: ~ 2 fold

Question: And the “Binding of YC-1 by fluorescence anisotropy” value (lysozyme)?
Answer: not for lysozyme
